The record followed here is BindingDB's records for doi:10.1016/j.bmc.2010.03.038 (Northwestern University, 2010).

Usually IC50 stands for the concentration that gives 50% inhibition.

In experiment [1] the target is Voltage-dependent L-type calcium channel subunit alpha-1D (Rattus norvegicus, UniProt P27732). Briefly: Antagonist activity at rat Cav1.3 expressed in HEK293 cells assessed as inhibition of voltage pulse-induced calcium current by FLIPR calcium 4 assay. The method, boiled down: (§1)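 HEK293 lines stably expressing Cavβ3 and Cavα2δ-1 plus Cav1.2 α1C (rabbit) or Cav1.3 α1D (rat) were selected with zeocin/hygromycin. Calcium signals were read by FLIPR with Calcium 4 dye. IC50 came from 11-point dose-response curves. Signal percentage error (SD/mean) was 6.4% for Cav1.2 and 4.1% for Cav1.3 cells.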
Chain of Voltage-dependent L-type calcium channel subunit alpha-1D (P27732 whole entry): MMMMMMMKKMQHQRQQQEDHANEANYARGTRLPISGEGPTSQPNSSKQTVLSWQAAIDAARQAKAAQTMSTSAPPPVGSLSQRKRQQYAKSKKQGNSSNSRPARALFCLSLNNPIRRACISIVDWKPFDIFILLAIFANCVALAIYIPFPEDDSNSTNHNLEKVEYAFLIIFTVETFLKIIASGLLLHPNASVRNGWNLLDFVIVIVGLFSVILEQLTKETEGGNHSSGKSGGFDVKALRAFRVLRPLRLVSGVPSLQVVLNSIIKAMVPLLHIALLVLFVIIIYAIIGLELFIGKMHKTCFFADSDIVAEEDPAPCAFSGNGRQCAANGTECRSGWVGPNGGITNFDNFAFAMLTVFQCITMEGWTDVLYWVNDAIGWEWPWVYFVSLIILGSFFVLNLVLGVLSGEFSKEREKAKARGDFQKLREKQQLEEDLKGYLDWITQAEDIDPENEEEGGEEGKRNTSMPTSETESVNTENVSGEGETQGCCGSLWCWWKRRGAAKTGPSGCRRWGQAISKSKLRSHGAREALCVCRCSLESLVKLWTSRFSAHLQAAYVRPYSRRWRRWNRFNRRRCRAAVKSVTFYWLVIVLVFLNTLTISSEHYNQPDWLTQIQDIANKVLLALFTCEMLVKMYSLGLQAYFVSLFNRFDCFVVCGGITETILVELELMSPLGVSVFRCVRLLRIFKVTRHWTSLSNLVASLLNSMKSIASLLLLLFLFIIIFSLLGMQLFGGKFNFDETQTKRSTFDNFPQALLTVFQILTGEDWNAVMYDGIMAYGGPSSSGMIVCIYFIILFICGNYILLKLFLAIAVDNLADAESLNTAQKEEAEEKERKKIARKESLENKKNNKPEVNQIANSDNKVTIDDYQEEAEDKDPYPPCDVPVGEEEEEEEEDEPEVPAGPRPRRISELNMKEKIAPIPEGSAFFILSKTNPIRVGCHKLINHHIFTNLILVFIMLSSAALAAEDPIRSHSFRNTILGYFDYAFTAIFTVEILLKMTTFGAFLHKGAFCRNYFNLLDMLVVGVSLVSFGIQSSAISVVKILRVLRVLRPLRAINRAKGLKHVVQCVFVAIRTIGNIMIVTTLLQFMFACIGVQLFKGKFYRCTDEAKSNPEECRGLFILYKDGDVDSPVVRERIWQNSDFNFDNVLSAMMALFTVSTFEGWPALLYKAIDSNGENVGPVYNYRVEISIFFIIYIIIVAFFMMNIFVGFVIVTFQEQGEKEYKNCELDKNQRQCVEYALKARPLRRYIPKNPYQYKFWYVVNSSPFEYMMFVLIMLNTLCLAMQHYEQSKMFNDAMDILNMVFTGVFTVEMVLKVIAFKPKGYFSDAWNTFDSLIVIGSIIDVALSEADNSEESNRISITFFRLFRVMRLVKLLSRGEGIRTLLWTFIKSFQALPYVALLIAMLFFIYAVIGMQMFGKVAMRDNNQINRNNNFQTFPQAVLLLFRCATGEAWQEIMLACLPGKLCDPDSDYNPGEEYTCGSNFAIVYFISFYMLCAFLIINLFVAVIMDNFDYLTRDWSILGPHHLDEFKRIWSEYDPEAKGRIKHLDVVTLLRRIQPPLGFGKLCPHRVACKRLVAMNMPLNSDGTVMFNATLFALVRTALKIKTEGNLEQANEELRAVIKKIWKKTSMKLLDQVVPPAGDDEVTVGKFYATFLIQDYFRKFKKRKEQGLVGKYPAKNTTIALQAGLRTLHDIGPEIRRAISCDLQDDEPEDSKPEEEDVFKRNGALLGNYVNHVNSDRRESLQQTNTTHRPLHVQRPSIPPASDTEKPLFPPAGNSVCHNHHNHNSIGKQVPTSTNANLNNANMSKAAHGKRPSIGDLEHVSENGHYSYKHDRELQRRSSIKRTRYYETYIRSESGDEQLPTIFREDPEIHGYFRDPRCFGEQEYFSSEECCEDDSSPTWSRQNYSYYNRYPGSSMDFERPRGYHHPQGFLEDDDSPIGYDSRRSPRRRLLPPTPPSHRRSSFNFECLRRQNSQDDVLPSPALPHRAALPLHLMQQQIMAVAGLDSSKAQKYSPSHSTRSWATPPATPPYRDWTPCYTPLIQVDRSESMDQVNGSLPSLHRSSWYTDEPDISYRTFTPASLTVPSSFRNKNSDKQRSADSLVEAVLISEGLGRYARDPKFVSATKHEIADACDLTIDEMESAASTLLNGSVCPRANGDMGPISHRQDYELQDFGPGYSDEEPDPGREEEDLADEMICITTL

For experiment [2], the target named is Voltage-dependent L-type calcium channel subunit alpha-1C (Oryctolagus cuniculus, UniProt P15381). Briefly: Antagonist activity at rabbit Cav1.2 expressed in HEK293 cells assessed as inhibition of voltage pulse-induced calcium current by FLIPR calcium 4 assay. The method, boiled down:
as §1

Molecules are shown by their SMILES.

Chain of Voltage-dependent L-type calcium channel subunit alpha-1C (P15381 whole entry): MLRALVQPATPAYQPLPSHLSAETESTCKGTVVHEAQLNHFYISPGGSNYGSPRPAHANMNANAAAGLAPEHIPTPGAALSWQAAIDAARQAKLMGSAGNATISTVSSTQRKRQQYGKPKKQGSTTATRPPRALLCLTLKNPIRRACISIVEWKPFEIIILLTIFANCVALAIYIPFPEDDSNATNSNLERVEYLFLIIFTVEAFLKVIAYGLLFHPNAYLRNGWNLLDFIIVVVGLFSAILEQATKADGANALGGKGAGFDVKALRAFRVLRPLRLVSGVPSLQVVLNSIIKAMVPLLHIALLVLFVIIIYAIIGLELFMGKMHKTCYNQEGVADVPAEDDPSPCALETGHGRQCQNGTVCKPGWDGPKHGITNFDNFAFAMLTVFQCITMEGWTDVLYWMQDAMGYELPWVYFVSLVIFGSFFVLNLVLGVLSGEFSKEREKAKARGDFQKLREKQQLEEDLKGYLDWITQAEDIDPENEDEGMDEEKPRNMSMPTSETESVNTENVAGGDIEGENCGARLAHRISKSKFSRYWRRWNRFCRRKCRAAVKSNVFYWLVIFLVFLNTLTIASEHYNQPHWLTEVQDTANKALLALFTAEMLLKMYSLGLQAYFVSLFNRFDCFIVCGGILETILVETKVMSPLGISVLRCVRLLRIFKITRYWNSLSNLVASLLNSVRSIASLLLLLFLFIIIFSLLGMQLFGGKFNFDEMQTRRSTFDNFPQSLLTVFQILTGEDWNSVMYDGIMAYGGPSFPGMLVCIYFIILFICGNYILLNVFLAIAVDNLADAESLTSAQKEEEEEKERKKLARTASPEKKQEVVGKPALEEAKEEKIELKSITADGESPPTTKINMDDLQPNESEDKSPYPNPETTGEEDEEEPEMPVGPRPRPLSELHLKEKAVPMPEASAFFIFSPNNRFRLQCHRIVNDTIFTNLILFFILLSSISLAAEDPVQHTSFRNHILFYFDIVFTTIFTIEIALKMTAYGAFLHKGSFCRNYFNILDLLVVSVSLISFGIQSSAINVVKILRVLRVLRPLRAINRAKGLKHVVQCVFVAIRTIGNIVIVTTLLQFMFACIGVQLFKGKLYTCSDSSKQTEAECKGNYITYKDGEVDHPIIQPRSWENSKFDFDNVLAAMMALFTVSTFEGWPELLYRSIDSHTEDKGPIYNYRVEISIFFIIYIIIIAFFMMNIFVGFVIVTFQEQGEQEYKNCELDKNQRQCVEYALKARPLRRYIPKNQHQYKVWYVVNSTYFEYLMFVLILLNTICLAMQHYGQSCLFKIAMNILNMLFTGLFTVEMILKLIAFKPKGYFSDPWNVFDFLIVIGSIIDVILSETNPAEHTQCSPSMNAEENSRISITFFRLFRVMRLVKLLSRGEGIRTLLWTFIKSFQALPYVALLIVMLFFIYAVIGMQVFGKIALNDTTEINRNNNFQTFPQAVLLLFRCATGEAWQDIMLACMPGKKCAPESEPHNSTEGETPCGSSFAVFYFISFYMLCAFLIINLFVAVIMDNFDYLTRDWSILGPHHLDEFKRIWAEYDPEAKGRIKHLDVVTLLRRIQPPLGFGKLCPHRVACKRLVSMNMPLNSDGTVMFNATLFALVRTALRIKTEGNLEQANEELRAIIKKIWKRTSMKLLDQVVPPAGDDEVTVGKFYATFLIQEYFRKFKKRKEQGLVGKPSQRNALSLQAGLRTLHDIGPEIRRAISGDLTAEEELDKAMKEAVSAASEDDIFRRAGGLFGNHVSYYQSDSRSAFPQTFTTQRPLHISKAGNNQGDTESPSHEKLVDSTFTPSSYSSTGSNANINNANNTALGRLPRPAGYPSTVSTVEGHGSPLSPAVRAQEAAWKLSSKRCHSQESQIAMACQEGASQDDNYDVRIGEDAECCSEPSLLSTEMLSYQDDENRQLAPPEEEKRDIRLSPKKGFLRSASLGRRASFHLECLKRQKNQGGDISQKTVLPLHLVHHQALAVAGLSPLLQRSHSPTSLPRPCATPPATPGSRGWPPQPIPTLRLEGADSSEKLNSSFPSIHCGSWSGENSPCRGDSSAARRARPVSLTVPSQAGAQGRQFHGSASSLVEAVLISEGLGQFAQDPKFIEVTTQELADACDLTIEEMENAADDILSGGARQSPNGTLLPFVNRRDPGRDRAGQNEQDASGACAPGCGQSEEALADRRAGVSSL

In the case of `C=CCOC(=O)C1=C(C)N=C(C)C(C(=O)OCC)C1c1cccc([N+](=O)[O-])c1` (stereo not drawn) [3-allyl 5-ethyl 2,6-dimethyl-4-(3-nitrophenyl)-1,4-dihydropyridine-3,5-dicarboxylate], the results for the half-maximal inhibitory concentration (IC50) in experiment [1] and in experiment [2] were 0.015 µM and 0.025 µM, respectively.
The corresponding values for `COC(=O)C1C(C)=NC(C)=C(C(=O)OCc2ccccc2)C1c1cccc([N+](=O)[O-])c1` (stereo not drawn) [3-benzyl 5-methyl 2,6-dimethyl-4-(3-nitrophenyl)-1,4-dihydropyridine-3,5-dicarboxylate] are 0.015 µM and 0.025 µM.
For `COC(=O)C1C(C)=NC(C)=C(C(=O)OC2C=CCCC2)C1c1cccc([N+](=O)[O-])c1` (stereo not drawn) [3-cyclohex-2-enyl 5-methyl 2,6-dimethyl-4-(3-nitrophenyl)-1,4-dihydropyridine-3,5-dicarboxylate] the same measures were 0.01 µM and 0.01 µM.
For `C=C(C)C(=O)OCCOC(=O)C1=C(C)N=C(C)C(C(=O)OCC)C1c1cccc([N+](=O)[O-])c1` (stereo not drawn) [3-ethyl 5-(2-(methacryloyloxy)ethyl)2,6-dimethyl-4-(3-nitrophenyl)-1,4-dihydropyridine-3,5-dicarboxylate] the same measures were 0.01 µM and 0.01 µM.
